Laboratory results from ChEMBL document CHEMBL2057185, “Analogs of N'-hydroxy-N-(4H,5H-naphtho[1,2-d]thiazol-2-yl)methanimidamide inhibit Mycobacterium tuberculosis methionine aminopeptidases” (Bioorg Med Chem, 2012).
Converted amounts (≈) assume the structure as drawn. The source made the active and inactive calls. No cut-off for these calls is given here.

Legend:
[1] = Inhibition of Mycobacterium tuberculosis N-terminal His6-tagged MetAP1C using methionylprolyl-p-nitroanilide as substrate incubated for 20 mins prior to substrate addition measured for 20 mins by spectrophotometry in presence of Mn2+
Summary of the method: (§1)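 Coupled colorimetric assay in 40 mM HEPES pH 7.5, 100 mM NaCl, 10 µM CoCl₂ or MnCl₂. Enzyme was 200 nM MetAP1a or 100 nM MetAP1c, with 1.5 U/mL Bacillus coagulans proline aminopeptidase as coupling enzyme. Eleven inhibitor levels (0.049–50 µM) were preincubated 20 min at room temperature. Met-Pro-pNA was added to 600 µM final, and A405 was followed 20 min against DMSO wells. IC50 came from nonlinear regression, averaging ≥3 independent triplicate experiments ± SD.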

[2] = Inhibition of Mycobacterium tuberculosis N-terminal His6-tagged MetAP1C using methionylprolyl-p-nitroanilide as substrate incubated for 20 mins prior to substrate addition measured for 20 mins by spectrophotometry in presence of Co2+; summary of the method: as §1
[3] = Inhibition of Mycobacterium tuberculosis C-terminal His6-tagged MetAP1A using methionylprolyl-p-nitroanilide as substrate incubated for 20 mins prior to substrate addition measured for 20 mins by spectrophotometry in presence of Mn2+; summary of the method: as §1
[4] = Inhibition of Mycobacterium tuberculosis C-terminal His6-tagged MetAP1A using methionylprolyl-p-nitroanilide as substrate incubated for 20 mins prior to substrate addition measured for 20 mins by spectrophotometry in presence of Co2+; summary of the method: as §1
[5] = Co2+ chelation activity of the compound at 10 uM; assay type: functional
Summary of the method: (§2)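 UV-vis spectra were recorded for compounds at 10 µM in MetAP assay buffer, with and without 10 µM cobalt or manganese chloride.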

[6] = system: Mycobacterium tuberculosis; experiment: Antimycobacterial activity against Mycobacterium tuberculosis H37Rv after 2 weeks; assay type: functional; conditions: 336 h
Summary of the method: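 Each well received log-phase M. tuberculosis H37Rv diluted to ≈10⁶ CFU/mL in 7H9. An uninoculated sterile control was included. Plates were sealed and incubated 37 °C for two weeks.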

[7] = Mn2+ chelation activity of the compound at 10 uM; assay type: functional; summary of the method: as §2
[8] = Chemical stability of the compound in Middlebrook 7H9 broth at 200 ug/mL after 10 days by HPLC analysis; assay type: physicochemical; conditions: 240 h
[9] = Inhibition of Mycobacterium tuberculosis MetAP1A expressed in Escherichia coli using Met-AMC as substrate in presence of Mn2+
[10] = Inhibition of Mycobacterium tuberculosis MetAP1C expressed in Escherichia coli using Met-AMC as substrate in presence of Mn2+
[11] = system: Mycobacterium tuberculosis; experiment: Antimycobacterial activity against Mycobacterium tuberculosis H37Rv ATCC 27294 after 7 days by microplate alamar blue assay; assay type: functional; conditions: H37Rv ATCC 27294, 168 h

In the case of `COc1ccc2c(c1)CCc1sc(/N=C/c3ccco3)nc1-2`, the IC50 [1] is reported as > 50 µM, the IC50 [2] is reported as > 50 µM and the IC50 [3] is reported as > 50 µM. The IC50 [4] was > 50 µM.

For `O/N=C\Nc1nc2c(s1)COc1cc3c(cc1-2)OCO3`, the IC50 [1] was 4.4 µM, the IC50 [2] was 0.73 µM and the IC50 [3] was > 10 µM. The Activity [5] was “Active”, the MIC [6] was 100 µg/mL (≈ 343 µM) and the IC50 [4] was 1.43 µM. The Activity [7] was “Active”.

In the case of `O/N=C\Nc1nc2c(s1)CCc1ccccc1-2`, the IC50 [1] is reported as > 50 µM, the IC50 [2] is reported as 1.05 µM and the Stability [8] is reported as “Stable”. For the same molecule, the IC50 [3] was > 50 µM, the MIC [6] was 100 µg/mL (≈ 408 µM) and the IC50 [4] was 11.5 µM.

In the case of `CCCCCCCCC(=O)Nc1nc2c(s1)CCc1ccccc1-2`, the IC50 [1] is reported as > 50 µM, the IC50 [2] is reported as > 50 µM and the IC50 [3] is reported as > 50 µM. The IC50 [4] was > 50 µM.

With `COc1cc2c(cc1OC)-c1nc(N/C=N\O)sc1CC2` the IC50 [1] was > 50 µM, the IC50 [2] was 3.77 µM and the IC50 [3] was 14.6 µM. For the same molecule, the MIC [6] was > 200 µg/mL and the IC50 [4] was 14.6 µM.

In the case of `COc1ccc(-c2csc(N/C=N\O)n2)cc1OC`, the IC50 [1] is reported as 7 µM, the IC50 [2] is reported as 6.6 µM and the IC50 [3] is reported as > 20 µM. For the same molecule, the MIC [6] was 200 µg/mL (≈ 716 µM) and the IC50 [4] was > 20 µM.

With `COc1ccc2c(c1)-c1nc(NC=NO)sc1CC2` the IC50 [1] was 2.33 µM, the IC50 [2] was 0.64 µM and the Stability [8] was “Stable”. The IC50 [3] was > 50 µM, the MIC [6] was 200 µg/mL (≈ 726 µM) and the IC50 [4] was 1.9 µM.

`CO[C@@H](C(=O)NCCOc1c(C)cc(C)cc1C)[C@H](O)[C@@H](O)[C@H](O)/C=C/C(C)(C)C` gave an IC50 [9] of 6.9 µM, an IC50 [10] of 0.54 µM and an MIC [11] of 18.5 µg/mL (≈ 43.7 µM).

For `COc1ccc2c(c1)CCc1sc(NC(C)=O)nc1-2`, the IC50 [1] was > 50 µM, the IC50 [2] was > 50 µM and the IC50 [3] was > 50 µM. The IC50 [4] was > 50 µM.

With `CN(C)/C=N/c1nc2c(s1)CCc1ccccc1-2` the IC50 [1] was > 50 µM, the IC50 [2] was 36.3 µM and the IC50 [3] was 27.7 µM. It also gave an IC50 [4] of 28.9 µM.

With `O/N=C\Nc1nc2c(s1)CCCc1cc3c(cc1-2)OCO3` the IC50 [1] was 14.5 µM, the IC50 [2] was 1.4 µM and the IC50 [3] was > 50 µM. The MIC [6] was > 200 µg/mL and the IC50 [4] was 15.4 µM.

In the case of `COc1ccc2c(c1)Cc1sc(N/C=N\O)nc1-2`, the IC50 [1] is reported as > 50 µM, the IC50 [2] is reported as > 50 µM and the IC50 [3] is reported as > 50 µM. For the same molecule, the MIC [6] was 100 µg/mL (≈ 383 µM) and the IC50 [4] was > 50 µM.

`COc1cccc2c1CCc1sc(N/C=N\O)nc1-2` showed an IC50 [1] of 10.3 µM, an IC50 [2] of 1.89 µM and an IC50 [3] of 11.7 µM. The MIC [6] was > 200 µg/mL and the IC50 [4] was 11.3 µM.

In the case of `Nc1nc2c(s1)CCc1ccccc1-2`, the IC50 [1] is reported as > 50 µM, the IC50 [2] is reported as > 50 µM and the IC50 [3] is reported as > 50 µM. The IC50 [4] was > 50 µM.

With `O/N=C\Nc1nc2c(s1)CCOc1cc3c(cc1-2)OCO3` the IC50 [1] was 3.13 µM, the IC50 [2] was 0.38 µM and the Stability [8] was “Stable”. For the same molecule, the IC50 [3] was 24.5 µM, the Activity [5] was “Active” and the MIC [6] was > 200 µg/mL. The IC50 [4] was 1.26 µM and the Activity [7] was “Active”.

For `COc1ccc2c(c1)CCc1sc(/N=C/c3ccccc3O)nc1-2`, the IC50 [1] was > 50 µM, the IC50 [2] was > 50 µM and the IC50 [3] was > 50 µM. For the same molecule, the IC50 [4] was > 50 µM.

For `COc1ccc2c(c1)CCc1sc(N)nc1-2`, the IC50 [1] was > 50 µM, the IC50 [2] was > 50 µM and the IC50 [3] was > 50 µM. The IC50 [4] was > 50 µM.

With `CCCCCCCCC(=O)Nc1nc2c(s1)CCc1cc(OC)ccc1-2` the IC50 [1] was > 50 µM, the IC50 [2] was > 50 µM and the IC50 [3] was > 50 µM. For the same molecule, the IC50 [4] was > 50 µM.

For `COc1ccc2c(c1)CCc1sc(NC(=O)[C@H](C)O)nc1-2`, the IC50 [1] was > 50 µM, the IC50 [2] was > 50 µM and the IC50 [3] was > 50 µM. For the same molecule, the IC50 [4] was > 50 µM.

With `COc1ccc2c(c1)OCc1sc(N/C=N\O)nc1-2` the IC50 [1] was > 50 µM, the IC50 [2] was > 50 µM and the IC50 [3] was 4.7 µM. For the same molecule, the Activity [5] was “Active”, the MIC [6] was > 200 µg/mL and the IC50 [4] was 4.9 µM. The Activity [7] was “Active”.

In the case of `COc1ccc2c(c1)CCc1sc(N/C=N\O)nc1-2`, the IC50 [1] is reported as > 50 µM, the IC50 [2] is reported as 1.33 µM and the Stability [8] is reported as “Stable”. The IC50 [3] was > 50 µM, the MIC [6] was > 200 µg/mL and the IC50 [4] was 5.35 µM.

For `O/N=C\Nc1nc2c(s1)CCc1cc3c(cc1-2)OCO3`, the IC50 [1] was 12.5 µM, the IC50 [2] was > 20 µM and the IC50 [3] was > 20 µM. The MIC [6] was > 200 µg/mL and the IC50 [4] was 15.4 µM.

For `COc1ccc2c(c1)OC(c1ccccc1)c1sc(N/C=N\O)nc1-2` (configuration not stated), the IC50 [1] was > 50 µM, the IC50 [2] was > 50 µM and the IC50 [3] was 9.7 µM. For the same molecule, the MIC [6] was > 200 µg/mL and the IC50 [4] was 6.7 µM.

Molecule `O=C1C(Br)=C(Br)C(=O)c2ccccc21` [2,3-Dibromo-1,4-naphthoquinone] has an IC50 [2] of 0.71 µM, an MIC [6] of 25 µg/mL (≈ 79.1 µM) and an IC50 [4] of 1.14 µM.
